Reference: ChEMBL document CHEMBL5344453, “Selective Recognition of c-KIT 1 G-Quadruplex by Structural Tuning of Heteroaromatic Scaffolds and Side Chains” (ACS Med Chem Lett, 2024)
Calls of active or inactive are those of the source. The calls are words filed in the database; no cut-off is given here.

Columns and labels:
[1] = tested on: K562; assay: Attenuation of proto-oncogene expression in human c-KIT-positive K562 cells assessed as reduction in c-KIT oncogene expression at 11 uM measured after 24 hrs by qRT-PCR analysis relative to control; assay type: functional
How it was run: (§1)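 K562 cells treated 24 h at two doses per ligand (3 and 6 μM, 5.5 and 11 μM; positive control 2 and 4 μM). c-KIT, c-MYC and BCL-2 mRNA measured by qRT-PCR and normalized to housekeeping gene 18s, relative to untreated control.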

[2] = Reduction of c-MYC oncogene expression in human K562 cells transfected with c-MYC plasmid construct assessed as reduction in luciferase expression at 11 uM measured after 36 hrs by luciferase reporter assay; assay type: functional
How it was run: (§2)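 K562 cells were transfected with luciferase plasmids carrying the c-KIT, c-MYC or BCL-2 promoter G4. They were then treated with ligand (3 and 6 μM or 5.5 and 11 μM), and relative luciferase expression was measured.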

[3] = tested on: Quadruplex DNA; assay: Stabilization of G-quadruplex c-KIT2 5-FAM-GGGCGGGCGCGAGGGAGGGG-TAMRA-3 (unknown origin) assessed as change in melting temperature at 1 uM incubated for 1 hr in dark condition by FRET-based melting assay; assay type: nucleic-acid assay
How it was run: (§3)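 FRET melting of dual-fluorophore-tagged oligonucleotides (200 nM) in 60 mM potassium cacodylate buffer, pH 7.4, with ligand at 1 μM; ΔTm taken against the ligand-free oligonucleotide Tm as control.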

[4] = tested on: K562; assay: Induction of apoptosis in human K562 cells assessed as apoptosis at 11 uM incubated for 24 hrs by FITC-Annexin V and PI analysis; assay type: functional
How it was run: (§4)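 K562 cells were treated with ligand (3 and 6 μM or 5.5 and 11 μM) and dual-stained with annexin V and PI. Early and late apoptotic populations were quantified by flow cytometry dot plot analysis.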

[5] = tested on: Quadruplex DNA; assay: Stabilization of G-quadruplex BCL2 5-FAM-AGGGGCGGGCGCGGGAGGAAGGGGGCGGGAGCGGGGCTG-TAMRA-3 (unknown origin) assessed as change in melting temperature at 1 uM incubated for 1 hr in dark condition by FRET-based melting assay; assay type: nucleic-acid assay; how it was run: as §3
[6] = Reduction of c-KIT protein expression in human K562 cells at 11 uM measured after 24 hrs by Western blotting analysis relative to control; assay type: functional; conditions: K562, read-out: INH
How it was run: (§5)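 K562 cells were treated with ligand (3 and 6 μM or 5.5 and 11 μM). c-KIT protein was measured by Western blot with GAPDH as the housekeeping reference, relative to control.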

[7] = tested on: K562; assay: Cytotoxicity against human c-KIT-positive K562 cells assessed as cell viability measured after 24 hrs by XTT formazan assay; assay type: functional, cell-based; conditions: K562, 24 h
[8] = tested on: Quadruplex DNA; assay: Stabilization of G-quadruplex h-TELO 5-FAM-TTGGGTTAGGGTTAGGGTTAGGGA-TAMRA-3 (unknown origin) assessed as change in melting temperature at 1 uM incubated for 1 hr in dark condition by FRET-based melting assay; assay type: nucleic-acid assay; how it was run: as §3
[9] = tested on: Quadruplex DNA; assay: Stabilization of calf thymus […] ds DNA 5-FAM-CAATCGGATCGAATTCGATCCGATTG-TAMRA-3 assessed as change in melting temperature at 1 uM incubated for 1 hr in dark condition by FRET-based melting assay; assay type: nucleic-acid assay; conditions: Bos taurus; how it was run: as §3
[10] = tested on: MCF7; assay: Cytotoxicity against human MCF7 cells assessed as cell viability measured after 24 hrs by XTT formazan assay; assay type: functional, cell-based; conditions: MCF7, 24 h
[11] = Induction of cell permeation in human c-KIT-positive K562 cell membrane assessed as fold increase in (G- quadruplex/antibody complex) BG4 foci at 5.5 uM measured after 24 hrs by immunofluorescence assay; assay type: functional
How it was run: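 K562 cells were treated with ligand (3 or 5.5 μM) and immunostained with G4-specific antibody BG4. Nuclear BG4 foci were counted by confocal microscopy and expressed relative to untreated cells.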

[12] = Effect on proto-oncogene expression in human c-KIT-positive K562 cells assessed as down regulation in BCL-2 oncogene expression at 11 uM measured after 24 hrs by qRT-PCR analysis relative to control; assay type: functional; how it was run: as §1
[13] = tested on: K562; assay: Induction of apoptosis in human K562 cells assessed as apoptosis at 5.5 uM incubated for 24 hrs by FITC-Annexin V and PI analysis; assay type: functional; how it was run: as §4
[14] = tested on: Quadruplex DNA; assay: Stabilization of G-quadruplex VEGF 5-FAM-CGGGGCGGGCCGGGGGCGGGGT-TAMRA-3 (unknown origin) assessed as change in melting temperature at 1 uM incubated for 1 hr in dark condition by FRET-based melting assay; assay type: nucleic-acid assay; how it was run: as §3
[15] = tested on: Quadruplex DNA; assay: Stabilization of fluorophore tagged G-quadruplex c-KIT1 (unknown origin) assessed as change in melting temperature in presence of 0 to 100 equiv calf thymus DNA at 1 uM incubated for 1 hr in dark condition by competitive FRET-based melting assay; assay type: nucleic-acid assay
How it was run: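 Competitive FRET melting with fluorophore-labeled c-KIT 1 G-quadruplex and 1 μM ligand. Unlabeled calf thymus DNA was added at 0, 1, 5, 10, 50 and 100 molar equivalents over the labeled DNA, and ΔTm was monitored.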

[16] = Reduction of BCL-2 oncogene expression in human K562 cells transfected with BCL-2 plasmid construct assessed as reduction in luciferase expression at 11 uM measured after 36 hrs by luciferase reporter assay; assay type: functional; how it was run: as §2
[17] = tested on: K562; assay: Attenuation of proto-oncogene expression in human c-KIT-positive K562 cells assessed as reduction in c-KIT oncogene expression at 5.5 uM measured after 24 hrs by qRT-PCR analysis relative to control; assay type: functional; how it was run: as §1
[18] = Reduction of c-KIT protein expression in human K562 cells at 5.5 uM measured after 24 hrs by Western blotting analysis relative to control; assay type: functional; how it was run: as §5
[19] = Reduction of c-MYC oncogene expression in human K562 cells transfected with c-MYC plasmid construct assessed as reduction in luciferase expression at 5.5 uM measured after 36 hrs by luciferase reporter assay; assay type: functional
How it was run: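 Promoter luciferase reporter: K562 cells transfected with a c-MYC promoter G4-containing luciferase-expressing plasmid, then ligand-treated at two doses each (3 and 6 μM, or 5.5 and 11 μM); read-out as relative luciferase expression, reported as percent reduction.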

[20] = tested on: K562; assay: Induction of cell cycle arrest in human K562 cells assessed as accumulation at G0/G1 phase at 5.5 to 11 uM incubated for 24 hrs by propidium iodide based assay; assay type: functional; conditions: dose 5.5-11 µM
How it was run: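 K562 cells were treated with ligand (3 and 6 μM or 5.5 and 11 μM) and stained with propidium iodide. The fraction of cells in each cell-cycle phase was determined by flow cytometry.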

[21] = tested on: Quadruplex DNA; assay: Stabilization of G-quadruplex c-MYC 5-FAM-TGGGGAGGGTGGGGAGGGTGGGGAAGG-TAMRA- 3 (unknown origin) assessed as change in melting temperature at 1 uM incubated for 1 hr in dark condition by FRET-based melting assay; assay type: nucleic-acid assay; how it was run: as §3
[22] = Cytotoxicity against HEK293 cells assessed as cell viability measured after 24 hrs by XTT formazan assay; assay type: toxicity, cell-based; conditions: human
[23] = Effect on proto-oncogene expression in human c-KIT-positive K562 cells assessed as upregulation in c-MYC oncogene expression at 11 uM measured after 24 hrs by qRT-PCR analysis relative to control; assay type: functional; how it was run: as §1
[24] = Reduction of c-KIT oncogene expression in human K562 cells transfected with c-KIT plasmid construct assessed as reduction in luciferase expression at 11 uM measured after 36 hrs by luciferase reporter assay; assay type: functional; how it was run: as §2
[25] = tested on: Quadruplex DNA; assay: Stabilization of G-quadruplex c-KIT1 5-FAM-GGGAGGGCGCTGGGAGGAGGG-TAMRA-3 (unknown origin) assessed as change in melting temperature at 1 uM incubated for 1 hr in dark condition by FRET-based melting assay; assay type: nucleic-acid assay; how it was run: as §3
[26] = Reduction of c-KIT oncogene expression in human K562 cells transfected with c-KIT plasmid construct assessed as reduction in luciferase expression at 5.5 uM measured after 36 hrs by luciferase reporter assay; assay type: functional; how it was run: as §2
[27] = Effect on proto-oncogene expression in human c-KIT-positive K562 cells assessed as upregulation in c-MYC oncogene expression at 5.5 uM measured after 24 hrs by qRT-PCR analysis relative to control; assay type: functional; how it was run: as §1
[28] = Effect on proto-oncogene expression in human c-KIT-positive K562 cells assessed as upregulation in BCL-2 oncogene expression at 5.5 uM measured after 24 hrs by qRT-PCR analysis relative to control; assay type: functional; how it was run: as §1
[29] = Reduction of BCL-2 oncogene expression in human K562 cells transfected with BCL-2 plasmid construct assessed as reduction in luciferase expression at 5.5 uM measured after 36 hrs by luciferase reporter assay; assay type: functional; how it was run: as §2

**Q.** What does the source list for `CN(C)CCCNC(=O)c1ccc(-n2cc(-c3ccc4oc5ccccc5c4c3)nn2)cc1`?
**A.** inhibition at 11 µM [1]: 3%; inhibition at 11 µM [2]: 10.1%; ΔTm [3]: < 3 °C; Activity [4]: 11%; ΔTm [5]: < 3 °C; inhibition at 11 µM [6]: -15.8%; IC50 [7]: 11.7 µM; ΔTm [8]: < 3 °C; ΔTm [9]: < 3 °C; IC50 [10]: ≥ 19 µM; fold change (FC) [11]: 1.8; Activity [12]: 5%; Activity [13]: 1%; ΔTm [14]: < 3 °C; Activity [15]: Active; inhibition at 11 µM [16]: 14%; inhibition at 5.5 µM [17]: > 1%; inhibition at 5.5 µM [18]: 7.8%; inhibition at 5.5 µM [19]: 6.2%; Activity [20]: inactive; ΔTm [21]: < 3 °C; IC50 at 24 h [22]: ≥ 50 µM; Activity [23]: 31%; inhibition at 11 µM [24]: 7.6%; ΔTm [25]: < 3 °C; inhibition at 5.5 µM [26]: 3.3%; Activity [27]: 23%; Activity [28]: 8%; inhibition at 5.5 µM [29]: 9.5%
